Source: PubChem (SRMLSC)
bCat KO growth: primary screen for growth suppressors in beta-catenin knockout HCT116 cells (colon tumor, human) | HCT116 beta-catenin knockout viability, CellTiter-Glo, 60 h; active compounds read low | viability, % at 10 µM | 1.5% of 140,000 active | AID 818, 2007;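 active = viability at or under a set limit, the compound median less 4 SD, cut at about 6% in these data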;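 also: 0% = Hyamine 1622 control at 20 µM and 100% = untreated cell control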
Fibroblast inh: antiproliferative effect on LL 47 fibroblasts – human, LL 47 cells, CellTiter-Glo luminescence, primary screen; LL 47 human lung fibroblast viability, ATP luminescence; active compounds read low; viability, % at 10 µM; 1.1% of 85,000 active;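 active = viability at or below 50% in the single dose screen; inactive = viability above 50%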;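 also: compound exposure lasted 72 h before the ATP readout; 100% = median luminescence of untreated cell-only wells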
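Benchmarks: Cell-only wells, no compound | Test system: LL 47 human lung fibroblasts, passage 12 or lower | Input: 1,150 cells/well | Measured by: CellTiter-Glo luminescence measuring cellular ATP | Medium: IMEM, 15% FBS supplement | Schedule: Overnight attachment after seeding, then 72 h compound exposure at 37 °C | Doses: Compound addition at 0.1% DMSO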
H69AR growth 86K: proliferation blockers of H69AR lung cancer cells, primary screen, cell-based, human, 86K library | AID 598, 2007 | viability, % at 10 µM | 6% of 85,000 active | H69AR lung tumor viability, ATP luminescence, 72 h; active compounds read low;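 active = viability at or below 40%; inactive = viability above 40%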;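 also: multidrug resistant small cell line overexpressing MRP-1 efflux transporter; 100% = mean luminescence of untreated control wells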
HUVEC inhibit: inhibitors of HUVEC proliferation, primary screen, cell-based, 384-well; 1.1% of 86,000 active; viability, % at 10 µM (by protocol); CellTiter-Glo luminescence, 72 h; active compounds read low;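 active = viability at or below 30%; inactive = viability above 30%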;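 also: 100% = median luminescence of DMSO-only cell control wells on each plate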
HCT116 PTEN-null: growth suppression of PTEN-null HCT116, primary screen, cell-based, CellTiter-Glo | HCT116 PTEN-null viability, 60 h; active compounds read low | viability, % at 10 µM | 1.2% of 140,000 active;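 active = viability at or below a set limit, 4 SD under the median of all tested compounds, cut at about 3.7% in these data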;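 also: PTEN knockout HCT116 line with beta catenin targeted HCT116 as companion control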
* = called active by the depositor; . = no result shown. This excerpt belongs to a sample that is enriched for hits.

SMILES	bCat KO growth	Fibroblast inh	H69AR growth 86K	HUVEC inhibit	HCT116 PTEN-null
Cc1cccc(NC(=O)CSc2nc3[nH]ncc3c(=O)n2-c2ccccc2)c1	86.0	.	.	.	79.6
O=C1S/C(=C\c2ccc(N3CCOCC3)o2)C(=O)N1Cc1ccc(F)cc1	80.5	.	.	.	83.3
CCn1c(=O)c2c3c(sc2n2c(SCc4ccc(F)cc4)nnc12)CCCC3	.	80.8	15.6*	65.5	.
O=S(=O)(/C=C/c1ccccc1)n1cnc2ccccc21	98.1	68.5	19.5*	83.6	106.5
CCC(C)n1c(NC(=O)c2ccccc2)c(C#N)c2nc3ccccc3nc21 (stereo not drawn)	.	100.9	2.9*	51.4	.
COc1cc(/C=N/NC(=O)CNc2n[nH]c(=O)[nH]c2=O)ccc1O	92.0	.	.	.	95.5
COc1ccccc1C1C=C(c2ccccc2)Nc2nnnn21 (stereo not drawn)	91.1	61.2	10.6*	68.8	86.5
CC(=O)Nc1nnc(SCc2ccccc2F)s1	98.1	100.5	91.2	91.3	110.5
Cc1cc2c(cc1C)CSC(c1c(O)ccc3ccccc13)SC2	4.6*	67.3	1.6*	1.7*	5.8
O=C(CCSc1ccc(Cl)cc1)N1CCN(c2ncccn2)CC1	93.6	44.8*	101.5	100.4	95.4
O=C(Nc1ccccc1)c1nnsc1S(=O)c1ccc(Cl)cc1 (stereo not drawn)	6.7	.	.	.	2.2*
CCCN(CCC)C(=O)CCSCCC(=O)N(CCC)CCC	95.1	.	.	.	91.8
CCC1Oc2ccc(C)cc2N(CC(=O)N(Cc2ccc(C)o2)C2CCCC2)C1=O (stereo not drawn)	75.0	85.8	49.6	91.1	78.7
O=C(Nc1ccc(Cl)cc1C(=O)Nc1ccncc1)c1ccco1	68.0	69.6	35.8*	72.7	78.5
CCOc1cc(CNC(C)(C)CO)cc(Br)c1OCc1ccc(Cl)cc1Cl	0.8*	.	.	.	0.8*
Cc1ccc(C(C)C)c(OCC(=O)NNC(=O)C(C(C)C)N2C(=O)c3ccccc3C2=O)c1 (stereo not drawn)	92.5	.	.	.	102.2
COc1ccccc1-n1cnnc1SCC(=O)c1c[nH]c2ccccc12	97.5	.	.	.	90.3
N#CC1=C(N)C(C#N)(C#N)[C@H](c2c(F)cccc2F)[C@H]2CC3(CC=C12)OCCO3	43.3	59.4	3.0*	47.8	37.0
COCCn1cc(C(=O)N2CCN(C)CC2)c2c3ccccc3n(C)c2c1=O	102.1	99.6	74.5	96.9	95.4
O=C1Nc2ccccc2SC(c2ccccc2)C1O (stereo not drawn)	97.7	93.2	94.9	91.5	103.0
Cc1ccc(/C=N\NC(=O)C2CN(S(=O)(=O)c3ccccc3)CCN2S(=O)(=O)c2ccccc2)cc1 (stereo not drawn)	77.2	.	.	.	72.8
COc1cc(OC)c(OC)cc1/C=N/Nc1ncnc2c1[nH]c1ccccc12	4.2*	.	.	.	4.6
O=C(NC1C=CS(=O)(=O)C1)c1sc2ccccc2c1Cl (stereo not drawn)	8.4	76.0	1.7*	72.6	6.1
CCCCCCc1cc2cc(C(=O)Nc3ccccc3)c(=O)oc2cc1O	1.5*	.	.	.	1.7*
O=C(CSc1nc2ccccc2c(=O)n1-c1ccccc1Cl)Nc1cccc(S(=O)(=O)N2CCOCC2)c1	91.0	.	.	.	87.0
SMILES	bCat KO growth	Fibroblast inh	H69AR growth 86K	HUVEC inhibit	HCT116 PTEN-null
CCc1ccc(/C=N/NC(=O)C(=O)NCCCN2CCOCC2)cc1	90.9	.	.	.	97.5
COc1cc2c(cc1OC)CN(C(=O)c1cc3ccccc3oc1=O)CC2	33.6	.	23.6*	63.9	28.3
CCC(c1nnnn1Cc1ccccc1)N(Cc1ccco1)Cc1cc2cc(OC)ccc2[nH]c1=O (stereo not drawn)	35.0	84.1	16.2*	74.0	44.6
CCCOC(=O)c1cccc(NC(=O)c2cccnc2)c1	102.2	98.1	78.6	105.2	103.9
Cc1cccc2sc(NNC(=O)c3cc(-c4cccs4)nc4ccccc34)nc12	2.3*	.	.	.	6.0
CCOc1ccc(Nc2oc(-c3ccc(Cl)cc3)nc2C#N)cc1	72.6	42.3*	32.5*	81.6	63.3
COc1ccc(Cl)cc1NC(=O)NC1CCCCC1	83.2	99.9	79.8	88.0	69.1
COc1ccc(C=C(C(C)=O)C(C)=O)cc1OC	111.4	103.3	22.3*	89.1	91.5
CC(=O)C1=C(c2ccc(Br)cc2)C(=O)c2ccccc2C1=O	1.6*	.	.	.	1.4*
Cc1nc(Nc2nc(CSc3ccc(Cl)cc3)cc(=O)[nH]2)nc2ccccc12	72.2	.	.	.	58.9
O=C(N/C(=C/c1cccnc1)C(=O)N1CCOCC1)c1ccccc1Br	93.0	.	.	.	95.1
COc1ccccc1C1C=C(c2ccc(C)cc2)Nc2nnnn21 (stereo not drawn)	90.6	84.6	18.5*	76.6	82.6
NS(=O)(=O)c1ccc(CCNC(=O)NC2(C(F)(F)F)Oc3ccccc3O2)cc1	54.0	80.6	20.5*	71.1	68.3
CCC1CCCCN1C(=S)NC1CCCCC1 (stereo not drawn)	89.2	.	.	.	85.0
Cc1cccc(NC(=O)C(=O)NCCCc2ccccc2)c1	92.7	.	.	.	102.0
OCc1ccccc1N=c1ssnc1Cl	100.7	97.2	59.9	96.3	94.5
O=C(Nc1cccc(Cl)c1)N(Cc1nc2ccccc2c(=O)[nH]1)Cc1cccs1	48.9	.	.	.	38.8
COc1cc(C(=O)Nc2sc3c(c2C#N)CCN(C(C)=O)C3)cc(OC)c1OC	87.0	94.6	23.0*	75.0	65.5
CC(C)OC(=O)CC12CN(C)CC(CC(=O)OC(C)C)(CN(C)C1)C2=O	102.0	104.4	100.5	99.8	104.1
Cc1cc(C)c2[nH]c(=O)c(CN(Cc3cccs3)C(=S)NCC3CCCO3)cc2c1 (stereo not drawn)	76.5	.	.	.	80.3
Cc1ccc(O)c(/C=N/NC(=O)C2=NNC(c3ccccc3)(c3ccccc3)C2)c1	9.0	11.7*	36.8*	4.0*	6.8
Cc1ccc(S(=O)(=O)c2cc3c(=O)n4ccccc4nc3n(Cc3ccco3)c2=N)cc1C	69.6	73.4	7.8*	86.9	62.4
Nc1ccc(N2CCCCCC2)cc1	7.1	95.7	2.1*	97.8	12.9
Cc1ccc(CSc2nc3ccccc3c(=O)n2CCCC(=O)NCc2ccco2)cc1	47.5	83.2	29.0*	57.5	58.7
CCN(CC)CCNc1nc2c(c(=O)[nH]c(=O)n2C)n1CC(O)COc1ccc(Cl)cc1Cl (stereo not drawn)	77.3	91.6	77.2	83.2	78.9
CCOc1cc(CNc2ccccc2SC)ccc1O	94.5	.	.	.	90.6
COc1ccc2[nH]c(=O)c(CN(Cc3ccccc3OC)Cc3nnnn3CC3CCCO3)cc2c1 (stereo not drawn)	78.1	90.7	60.6	93.5	62.7
